Active and inactive are the calls of the source.
Tests used:
Mus musculus [1] = assay: Antinociceptive activity in C57BL6/J mouse assessed as effect in locomotive activity at 1 to 10 mg/kg, po administered for 4 hrs; assay type: functional, organism-based; conditions: dose 1-10 mg/kg
Procedure, shortened: (§1)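 Male C57BL/6J mice, 7 weeks old, n = 8/group, dosed orally at 1 or 10 mg/kg in PEG 300 (4 ml/kg). Tetrad tested 4 h postdose: locomotor activity, tail-immersion thermal nociception, catalepsy (assessed 60 s), body temperature. Means ± S.E.M. versus vehicle.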

[2] = biological target: T1, Fatty-acid amide hydrolase 1 (Rattus norvegicus) (UniProt P97612); assay: In vivo inhibition of FAAH in CFA induced Sprague-Dawley rat brain at 0.1 to 10 mg/kg, po relative to control; assay type: functional, organism-based; conditions: dose 0.1-10 mg/kg
T1 sequence (whole entry): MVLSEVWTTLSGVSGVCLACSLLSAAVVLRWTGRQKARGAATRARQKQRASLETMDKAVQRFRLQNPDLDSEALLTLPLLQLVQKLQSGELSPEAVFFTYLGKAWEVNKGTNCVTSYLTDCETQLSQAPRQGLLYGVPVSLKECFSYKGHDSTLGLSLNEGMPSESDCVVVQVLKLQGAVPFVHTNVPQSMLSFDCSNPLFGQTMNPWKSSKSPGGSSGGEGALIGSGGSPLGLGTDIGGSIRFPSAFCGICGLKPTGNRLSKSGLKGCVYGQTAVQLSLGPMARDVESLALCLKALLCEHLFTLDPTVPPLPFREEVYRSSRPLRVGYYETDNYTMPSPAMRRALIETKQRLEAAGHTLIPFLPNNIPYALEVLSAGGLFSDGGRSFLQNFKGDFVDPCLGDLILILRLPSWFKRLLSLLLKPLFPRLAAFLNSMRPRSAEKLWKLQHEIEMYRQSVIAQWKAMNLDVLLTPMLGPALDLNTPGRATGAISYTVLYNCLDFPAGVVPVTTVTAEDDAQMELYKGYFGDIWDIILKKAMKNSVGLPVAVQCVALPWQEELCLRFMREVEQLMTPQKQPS
Procedure, shortened: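 Brain and blood leukocyte membrane fractions from CFA rats after oral dosing. FAAH activity measured with 3H-labeled AEA substrate, quantifying released 3H-ethanolamine; n = 3 rats/group. Time course sampled at 1, 2, 4, 8, 24 h after 1 mg/kg.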

[3] = Plasma concentration in CFA induced Sprague-Dawley rat at 0.1 mg/kg, po by LC/MS analysis; assay type: ADME, organism-based; conditions: in vivo
[4] = biological target: T2, Fatty-acid amide hydrolase 1 (Mus musculus) (UniProt O08914); assay: Inhibition of FAAH in mouse brain at 10 uM in presence of FP-rhodamine by competitive activity-based protein profiling method; assay type: tissue-based
T2 sequence (whole entry): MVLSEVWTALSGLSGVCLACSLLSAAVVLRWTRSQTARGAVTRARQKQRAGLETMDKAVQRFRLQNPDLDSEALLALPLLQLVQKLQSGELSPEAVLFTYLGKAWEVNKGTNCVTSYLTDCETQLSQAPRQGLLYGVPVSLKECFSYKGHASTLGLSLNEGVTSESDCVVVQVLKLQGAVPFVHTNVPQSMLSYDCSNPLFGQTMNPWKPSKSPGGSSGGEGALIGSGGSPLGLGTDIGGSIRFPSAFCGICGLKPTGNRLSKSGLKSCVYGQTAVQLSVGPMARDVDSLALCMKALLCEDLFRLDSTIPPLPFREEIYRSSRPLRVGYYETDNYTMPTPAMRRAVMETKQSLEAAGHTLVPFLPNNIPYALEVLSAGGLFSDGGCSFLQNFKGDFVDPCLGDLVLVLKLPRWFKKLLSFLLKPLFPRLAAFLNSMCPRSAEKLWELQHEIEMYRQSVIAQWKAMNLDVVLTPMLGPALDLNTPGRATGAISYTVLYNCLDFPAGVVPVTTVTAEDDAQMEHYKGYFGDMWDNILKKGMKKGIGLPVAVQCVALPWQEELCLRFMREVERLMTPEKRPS
Procedure, shortened: (§2)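 Competitive ABPP on human and mouse brain, liver and heart proteomes (membrane and soluble fractions), exposed to compound at 10 or 100 μM or to DMSO. Serine hydrolases were then labeled with FP-rhodamine. Gels were read by fluorescence scanning, and loss of band labeling (FAAH or other hydrolases by kDa) was judged.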

Mus musculus [5] = assay: Antinociceptive activity in C57BL6/J mouse assessed as increased tail withdrawal latency at 1 to 10 mg/kg, po administered for 4 hrs; assay type: functional, organism-based; conditions: dose 1-10 mg/kg; procedure, shortened: as §1
[6] = biological target: T3, Fatty-acid amide hydrolase 1 (Homo sapiens) (UniProt O00519); assay: Inhibition of FAAH in human brain at 100 uM in presence of FP-rhodamine by competitive activity-based protein profiling method; assay type: tissue-based; procedure, shortened: as §2
T3 sequence (whole entry): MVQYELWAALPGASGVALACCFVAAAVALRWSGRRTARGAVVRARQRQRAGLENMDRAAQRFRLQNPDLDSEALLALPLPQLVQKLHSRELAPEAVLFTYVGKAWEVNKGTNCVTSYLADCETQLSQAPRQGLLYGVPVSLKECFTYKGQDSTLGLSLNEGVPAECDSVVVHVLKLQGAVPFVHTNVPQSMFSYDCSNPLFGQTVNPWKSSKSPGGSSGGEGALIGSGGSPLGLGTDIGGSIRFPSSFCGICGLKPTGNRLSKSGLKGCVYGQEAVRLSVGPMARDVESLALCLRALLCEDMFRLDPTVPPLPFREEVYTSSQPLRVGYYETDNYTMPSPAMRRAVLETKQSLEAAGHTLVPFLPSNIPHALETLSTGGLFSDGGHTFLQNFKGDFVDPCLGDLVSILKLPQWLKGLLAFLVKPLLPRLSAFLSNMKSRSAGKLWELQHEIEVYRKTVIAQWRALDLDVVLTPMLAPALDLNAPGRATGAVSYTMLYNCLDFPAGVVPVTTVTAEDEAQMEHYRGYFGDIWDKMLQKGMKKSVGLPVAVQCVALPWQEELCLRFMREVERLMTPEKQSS

[7] = Brain concentration in rat at 1 mg/kg, po administered for 4 hrs by LC/MS analysis; assay type: ADME, organism-based; conditions: read-out: Ct
Procedure, shortened: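 Rats dosed orally at 1 mg/kg. Plasma and brain concentrations measured at 1, 2, 4, 8 and 24 h.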

[8] = biological target: T1, Fatty-acid amide hydrolase 1 (Rattus norvegicus); assay: In vivo inhibition of FAAH in CFA induced Sprague-Dawley rat plasma assessed as elevation of PEA level at 1 mg/kg, po measured for 1 to 24 hrs; assay type: functional, organism-based; conditions: time 1-24 hrs
Rattus norvegicus = assay: Antihyperalgesic activity in MIA induced Sprague-Dawley rat assessed as effect on pain behaviour in contralateral knee joint at 0.3 to 3 mg/kg, po administered once daily for 3 consecutive days; assay type: functional, organism-based; conditions: dose 0.3-3 mg/kg, time 3.0 day
Procedure, shortened: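 Male Sprague-Dawley rats (220–270 g), isoflurane-anesthetized, given 2 mg MIA in 0.9% saline (50 μl) intra-articular into the knee. From day 14, oral dosing at 10 ml/kg once daily for 3 days in 4% 2-hydroxypropyl-β-cyclodextrin/1% ethanol in 0.01 M HCl. Celecoxib 30 mg/kg in 0.5% methylcellulose twice daily. Joint compression threshold by digital Randall-Selitto at 2 and 4 h postdose on days 1 and 3; n = 10/group.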

## O=C(Nc1cccnn1)N1CCC(=Cc2cccc(Oc3ccc(C(F)(F)F)cn3)c2)CC1
Mus musculus [1]
  Activity: Non-Toxic
[2]
  inhibition: 98%
[3]
  concentration: 34.7 nM
[4]
  inhibition: Active
Mus musculus [5]
  Activity: Toxic
[6]
  inhibition: Active
[7]
  concentration at 4 h: 870 nM
[8]
  inhibition: Active
Rattus norvegicus
  Activity: inactive
